Assay outcomes (PubChem BioAssay)
STAT1 blocker – STAT1 signaling inhibitors, primary screen, cell-based, HTS, luciferase reporter | NIH 3T3 STAT1-luciferase reporter, IFN-gamma, luminescence | inhibition, % at 5.5 µM | 200,000 tested, 0.35% active;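 active = inhibition above a set limit, the mean inhibition across all tested compounds plus 3 SD, cut at about 34% in these data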;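 also: 0% = IFN-gamma with DMSO and 100% = IFN-gamma with 300 µM nifuroxazide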
PPC-1+TRAIL kill – compounds killing PPC-1 cancer cells with TRAIL present, primary screen, TRAIL potentiator project, ATPLite luminescence, uHTS; PPC-1 cells + TRAIL, ATPLite viability luminescence; cell killing (% activity), % at 4 µM or 5 µM; 220,000 tested, 0.41% active;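 active = cell killing above 50% in the first pass at 4 µM, then a duplicate retest at 5 µM averaging 50% or more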;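 also: plate controls were cells with TRAIL plus DMSO for no effect and medium-only wells lacking cells for full effect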
Lipid droplet – inhibitors of hepatocyte lipid droplet formation, primary screen, imaging, high-throughput imaging, BODIPY stain | AML12 mouse hepatocytes, oleate lipid droplets | inhibition, % at 6.5 µM | 240,000 tested, 0.4% active | AID 1656, 2009;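 active = lipid droplet intensity inhibited by at least 50%, with more than 500 cells counted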
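Test system: AML12 mouse liver cells; schedule: overnight exposure; technique: high-content imaging of BODIPY-stained droplets and DAPI nuclei; read-out: % inhibition of corrected integrated BODIPY droplet signal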
TAG inh – inhibitors of triacylglycerol accumulation, primary screen, cell-based, uHTS, fluorescence, H9c2 | inhibition, % at 12.5 µM | H9c2 cells, Nile Red lipid (TAG) fluorescence; cells loaded with 200 µM oleic acid | 230,000 tested, 0.66% active;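 active = pattern-corrected inhibition of lipid staining of at least 50% with the nuclear-stain viability signal not falling by more than 50%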;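 also: 0% = DMSO wells and 100% = triacsin C control wells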
Platelet DG rel – inhibitors of platelet dense granule secretion, primary screen, cell-based, MLPCN, human platelets; inhibition, %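 (compounds screened at 7.5 µM in platelet-rich plasma)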; 300,000 tested, 0.22% active; AID 1663, 2009; human platelet-rich plasma, SFLLRN dense granule ATP release, luminescence;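 active = mean replicate score, as percent of positive control, at or above 50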
STAT3 inh-1 – IL-6 driven STAT3 reporter inhibitors, primary screen, U3A cells, luciferase, luminescence, MLSCN library | IL-6 STAT3-luciferase reporter; host cell line lacks STAT1 | inhibition, % at 5.5 µM | 190,000 tested, 0.89% active | AID 862, 2007;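 active = inhibition above the mean inhibition across all screened compounds plus 3 SD, cut at about 44% in these data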;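 also: 0% = DMSO only wells and 100% = 100 µM nifuroxazide control wells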
STAT3 inh-2 – STAT3 reporter inhibitors, retest of hits, confirmation, U3A cells, luciferase, luminescence. shares compounds with STAT3 inh-1. IL-6 STAT3 luciferase reporter; cell line lacks STAT1. inhibition, % at 5.7 µM. 1,200 tested, 45% active;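 active = inhibition above the hit cutoff computed for the primary STAT3 screen, cut at about 44% in these data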;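 also: 0% = IL-6 plus DMSO and 100% = IL-6 plus nifuroxazide control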
NFkB inh STAT3ct – NF-kB reporter inhibitors in human cells, confirmation, counter-screen for STAT3 inhibitor project, cell-based, HEK293T, luciferase, TNF-alpha stimulus; shares compounds with STAT3 inh-1; TNF-alpha induced; inhibition, % at 5.7 µM; 1,200 tested, 36% active;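 active = inhibition above the mean of solvent-only control wells plus 3 SD, cutoff set per campaign, cut at about 13% in these data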;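 also: 0% = TNF-alpha with DMSO and 100% = TNF-alpha with MG high control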
STAT1 inh STAT3c – STAT1 reporter inhibitors, IFN-gamma induced, confirmation, counter-screen for STAT3 inhibitor project, cell-based, NIH 3T3, luciferase luminescence; 1,200 tested, 27% active; shares compounds with STAT3 inh-1; NIH 3T3 STAT1-luciferase reporter; AID 1317, 2008; inhibition, % at 5.7 µM;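 active = inhibition above the mean plus 3 SD of solvent-only control wells, limit set per screening run, cut at about 16% in these data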;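 also: 0% = DMSO with IFN-gamma and 100% = nifuroxazide control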
PPC1 cytotox – cytotoxicity in PPC-1 cells, confirmation, cytotoxicity control for TRAIL apoptosis potentiator project, cell-based, ATP content luminescence. shares compounds with PPC-1+TRAIL kill. PPC-1 viability, ATPlite luminescence, overnight. cytotoxicity, % at 5 µM. 1,200 tested, 50% active;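 active = reconfirmed compounds whose average cytotoxicity reaches 50% or more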;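 also: 0% = DMSO-treated cells and 100% = wells holding medium but no cells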
* marks the source's active call; other numbers are inactive results. Only some compounds are listed: those with a hit (about 1.5% of all), similar ones and a draw of the others.

Screening OCC[C@H]1NCc2cc(CO)cc(-c3ccccc3)c21 returned TAG inh -35.
Cc1cccc(C(=O)Nc2sc(C)c(-c3ccccc3)c2C#N)c1 was read as STAT1 blocker -36, PPC-1+TRAIL kill 29, Lipid droplet -1, TAG inh 6, Platelet DG rel -2 and STAT3 inh-1 11.
For CCc1ccc(NC(=S)Nc2cccc3cnccc23)cc1 the results were STAT1 blocker 6, PPC-1+TRAIL kill -3, Lipid droplet -34, TAG inh -17, Platelet DG rel -1, STAT3 inh-1 -25 and PPC1 cytotox -6.
Screening CCOc1ccc(/C=N/NC(=O)c2[nH]ncc2Br)c(O)c1 returned STAT1 blocker -19, PPC-1+TRAIL kill 57*, Lipid droplet -26, TAG inh 21, Platelet DG rel 84*, STAT3 inh-1 48*, STAT3 inh-2 18, NFkB inh STAT3ct -15, STAT1 inh STAT3c -77 and PPC1 cytotox 56*.
O=C(O)/C=C/c1cccc(NC(=O)c2ccc(Cl)cc2)c1 was read as STAT1 blocker -6, Lipid droplet -5, TAG inh -3, Platelet DG rel 15 and STAT3 inh-1 -1.
`CCCNC(=O)C1(C)CCCN(Cc2ccccc2F)C1` (stereo unspecified) gave TAG inh -12.
Screening COc1ccc(O)c(C(=O)CC(=O)c2ccccc2)c1 returned STAT1 blocker -34, PPC-1+TRAIL kill 60*, Platelet DG rel 2, STAT3 inh-1 70*, STAT3 inh-2 15, NFkB inh STAT3ct -25, STAT1 inh STAT3c -101 and PPC1 cytotox 58*.
`Cc1ccnc(NC(=O)c2ccc3c(c2)OCO3)c1` gave STAT1 blocker 24, PPC-1+TRAIL kill 75*, Lipid droplet 3, TAG inh 0, Platelet DG rel 46, STAT3 inh-1 59*, STAT3 inh-2 22, NFkB inh STAT3ct -14, STAT1 inh STAT3c -29 and PPC1 cytotox 74*.
For CC1(C(=O)NS(=O)(=O)c2ccc(Cl)s2)CCN1C(=O)C1(c2ccccc2)CCCC1 (stereo unspecified) the results were TAG inh 11.
For COc1cc(N/N=C/c2ccc(N(C)C)cc2)ncn1 the results were STAT1 blocker 33, PPC-1+TRAIL kill 69*, Lipid droplet 2, TAG inh 15, Platelet DG rel 57*, STAT3 inh-1 61*, STAT3 inh-2 8, NFkB inh STAT3ct 0, STAT1 inh STAT3c -103 and PPC1 cytotox 69*.
`CC1(C)CC(=O)c2sc(NC(=O)c3cccs3)nc2C1` gave STAT1 blocker 8, PPC-1+TRAIL kill 77*, Lipid droplet -165, TAG inh -8, Platelet DG rel 3, STAT3 inh-1 44*, STAT3 inh-2 18, NFkB inh STAT3ct -14, STAT1 inh STAT3c -10 and PPC1 cytotox 77*.
`CCCC(C)NC(=O)c1nc(-c2ccccc2)n(-c2ccccc2)n1` (stereo unspecified) gave STAT1 blocker 1, PPC-1+TRAIL kill -8, Lipid droplet 1, TAG inh 12, Platelet DG rel -4, STAT3 inh-1 8 and PPC1 cytotox 4.
CCOc1ccccc1NC(=O)C1CCN(c2nc(-c3ccc(OC)cc3)no2)CC1 was read as Lipid droplet -5, TAG inh 24 and Platelet DG rel -2.
Screening CCOC(=O)C1=C(CC)Nc2ccccc2N=C1NC(=O)c1ccc(C)c(S(=O)(=O)N2CCOCC2)c1 returned TAG inh 1.
CC1=C2C3OC(=O)C(C)C3CCC2(C)C=CC1=NO (stereo unspecified) was read as TAG inh 0.
Cc1cccc(CNc2ncnc3ccc(-c4ccoc4)cc23)c1 was read as TAG inh 7.
For O=C(N=Nc1c(O)[nH]c2ccccc12)c1ccc2c(c1)OCO2 the results were STAT1 blocker 33, PPC-1+TRAIL kill 92*, Lipid droplet -15, Platelet DG rel 11, STAT3 inh-1 62*, STAT3 inh-2 25, NFkB inh STAT3ct 10, STAT1 inh STAT3c -15 and PPC1 cytotox 91*.
COc1ccc(C(=O)Nn2c(SCC(=O)NCc3ccco3)nc3ccccc3c2=O)cc1 was read as STAT1 blocker 9, PPC-1+TRAIL kill 34, Lipid droplet 4, TAG inh -2, Platelet DG rel 9, STAT3 inh-1 67*, STAT3 inh-2 34, NFkB inh STAT3ct 24*, STAT1 inh STAT3c -50 and PPC1 cytotox 35.
Screening CCOc1nc(Nc2ccc(OC)cc2)nc(OCC)n1 returned STAT1 blocker 5, PPC-1+TRAIL kill 4, Lipid droplet 4, TAG inh 11, Platelet DG rel -3 and STAT3 inh-1 -2.
Screening CCN1CCN(C(=O)C2CCN(C(=O)c3cc4sccc4n3CC)CC2)CC1 returned STAT1 blocker -7, PPC-1+TRAIL kill 17, Lipid droplet -6, TAG inh 7, Platelet DG rel 0 and STAT3 inh-1 6.
`COc1cccc(C(=O)Nc2ccc(NC(=O)C(C)(C)C)cn2)c1` gave STAT1 blocker 16, PPC-1+TRAIL kill 71*, Lipid droplet 7, TAG inh 15, Platelet DG rel 20, STAT3 inh-1 58*, STAT3 inh-2 8, NFkB inh STAT3ct -14, STAT1 inh STAT3c -67 and PPC1 cytotox 73*.
`CCC(C)(C)c1ccc(OCCCC[n+]2cccc(C)c2)c(C(C)(C)CC)c1` gave STAT1 blocker 29, PPC-1+TRAIL kill 35, Lipid droplet -34, TAG inh 71, Platelet DG rel 0, STAT3 inh-1 67*, STAT3 inh-2 50*, NFkB inh STAT3ct 2, STAT1 inh STAT3c 16 and PPC1 cytotox 37.
O=C(Nc1cccnc1Cl)c1ccc2c(Cl)c3c(nc2c1)CCC3 was read as STAT1 blocker -37, PPC-1+TRAIL kill 63*, Lipid droplet 7, Platelet DG rel 6, STAT3 inh-1 56*, STAT3 inh-2 12, NFkB inh STAT3ct -39, STAT1 inh STAT3c -96 and PPC1 cytotox 65*.
